Marks after values point to notes of the source that are not given here.
Experiments:
[1] = system: 48 h-larvae mwh +/+ flr^3; test: Wing spot test; assay type: in vivo, Drosophila melanogaster; conditions: for Small single spots (1–2 cells), statistical diagnosis / Total spots, statistical diagnosis: m = 2; for Small single spots (1–2 cells), statistical diagnosis / Total spots, statistical diagnosis / Large single spots (>cells), statistical diagnosis / Twin spots, statistical diagnosis: vs control; for Large single spots (>cells), statistical diagnosis / Twin spots, statistical diagnosis: m = 5
Method in brief: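 Crosses: mwh/mwh females × flr3/TM3,Bds males mated 2 h, eggs laid over 2 h. 48 h larvae were collected on 20% sucrose, washed in 24 ± 1 °C water, held 24 h in the dark on filter paper with PP-IX (0–69 mM in 5% sucrose), then fed CrO3 (0.025–2.5 mM) in instant medium, in triplicate. Non-Ser wings were scored at 40× for small (1–2 cells), large and twin spots. Frei–Würgler one-sided test, α=β=0.05, m multiplication factor.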

[2] = system: 48 h-old mwh+/+flr^3 larvae; test: Toxicity test; assay type: in vivo, Drosophila melanogaster; conditions: for % of non-viable larvae / No. of viable larvae ± SEM: 500 larvae

[O]=[Cr](=[O])=[O] [CrO3, chromium trioxide]
Large single spots (>cells) per wing ([1]; CrO3 0.025 mM, 120 wings): 0.04 spots per wing | Large single spots (>cells), number of spots ([1]; CrO3 0.025 mM, 120 wings): 5 | Small single spots (1–2 cells) per wing ([1]; CrO3 0.025 mM, 120 wings): 0.26 spots per wing | Small single spots (1–2 cells), number of spots ([1]; CrO3 0.025 mM, 120 wings): 31 | Total spots per wing ([1]; CrO3 0.025 mM, 120 wings): 0.33 spots per wing | Total spots, number of spots ([1]; CrO3 0.025 mM, 120 wings): 40 | Twin spots per wing ([1]; CrO3 0.025 mM, 120 wings): 0.03 spots per wing | Twin spots, number of spots ([1]; CrO3 0.025 mM, 120 wings): 4 | Small single spots (1–2 cells), statistical diagnosis ([1]; CrO3 0.025 mM): − | Total spots, statistical diagnosis ([1]; CrO3 0.025 mM): − | Large single spots (>cells), statistical diagnosis ([1]; CrO3 0.025 mM): − | Statistical significance of spot induction vs control ([1]; CrO3 0.25 mM and higher, all kinds of spots): Statistical significant differences were found for all kinds of spots | Large single spots (>cells) per wing ([1]; CrO3 0.25 mM, 150 wings): 0.11 spots per wing | Large single spots (>cells), number of spots ([1]; CrO3 0.25 mM, 150 wings): 16 | Small single spots (1–2 cells) per wing ([1]; CrO3 0.25 mM, 150 wings): 0.43 spots per wing | Small single spots (1–2 cells), number of spots ([1]; CrO3 0.25 mM, 150 wings): 64 | Total spots per wing ([1]; CrO3 0.25 mM, 150 wings): 0.59 spots per wing | Total spots, number of spots ([1]; CrO3 0.25 mM, 150 wings): 88 | Twin spots per wing ([1]; CrO3 0.25 mM, 150 wings): 0.05 spots per wing | Twin spots, number of spots ([1]; CrO3 0.25 mM, 150 wings): 8 | Small single spots (1–2 cells), statistical diagnosis ([1]; CrO3 0.25 mM): + | Total spots, statistical diagnosis ([1]; CrO3 0.25 mM): + | Large single spots (>cells), statistical diagnosis ([1]; CrO3 0.25 mM): − | Twin spots, statistical diagnosis ([1]; CrO3 0.25 mM): + | Large single spots (>cells) per wing ([1]; CrO3 1.25 mM, 118 wings): 0.36 spots per wing | Large single spots (>cells), number of spots ([1]; CrO3 1.25 mM, 118 wings): 42 | Small single spots (1–2 cells) per wing ([1]; CrO3 1.25 mM, 118 wings): 0.63 spots per wing | Small single spots (1–2 cells), number of spots ([1]; CrO3 1.25 mM, 118 wings): 74 | Total spots per wing ([1]; CrO3 1.25 mM, 118 wings): 1.12 spots per wing | Total spots, number of spots ([1]; CrO3 1.25 mM, 118 wings): 132 | Twin spots per wing ([1]; CrO3 1.25 mM, 118 wings): 0.14 spots per wing | Twin spots, number of spots ([1]; CrO3 1.25 mM, 118 wings): 16 | Small single spots (1–2 cells), statistical diagnosis ([1]; CrO3 1.25 mM): + | Total spots, statistical diagnosis ([1]; CrO3 1.25 mM): + | Large single spots (>cells), statistical diagnosis ([1]; CrO3 1.25 mM): + | Twin spots, statistical diagnosis ([1]; CrO3 1.25 mM): + | Large single spots (>cells) per wing ([1]; CrO3 2.0 mM, 80 wings): 0.52 spots per wing | Large single spots (>cells), number of spots ([1]; CrO3 2.0 mM, 80 wings): 42 | Small single spots (1–2 cells) per wing ([1]; CrO3 2.0 mM, 80 wings): 0.81 spots per wing | Small single spots (1–2 cells), number of spots ([1]; CrO3 2.0 mM, 80 wings): 65 | Total spots per wing ([1]; CrO3 2.0 mM, 80 wings): 1.79 spots per wing | Total spots, number of spots ([1]; CrO3 2.0 mM, 80 wings): 143 | Twin spots per wing ([1]; CrO3 2.0 mM, 80 wings): 0.45 spots per wing | Twin spots, number of spots ([1]; CrO3 2.0 mM, 80 wings): 36 | Small single spots (1–2 cells), statistical diagnosis ([1]; CrO3 2.0 mM): + | Total spots, statistical diagnosis ([1]; CrO3 2.0 mM): + | Large single spots (>cells), statistical diagnosis ([1]; CrO3 2.0 mM): + | Twin spots, statistical diagnosis ([1]; CrO3 2.0 mM): + | Large single spots (>cells) per wing ([1]; CrO3 2.5 mM, 120 wings): 1.97 spots per wing | Large single spots (>cells), number of spots ([1]; CrO3 2.5 mM, 120 wings): 236 | Small single spots (1–2 cells) per wing ([1]; CrO3 2.5 mM, 120 wings): 2.87 spots per wing | Small single spots (1–2 cells), number of spots ([1]; CrO3 2.5 mM, 120 wings): 344 | Total spots per wing ([1]; CrO3 2.5 mM, 120 wings): 6.95 spots per wing | Total spots, number of spots ([1]; CrO3 2.5 mM, 120 wings): 834 | Twin spots per wing ([1]; CrO3 2.5 mM, 120 wings): 2.11 spots per wing | Twin spots, number of spots ([1]; CrO3 2.5 mM, 120 wings): 254 | Small single spots (1–2 cells), statistical diagnosis ([1]; CrO3 2.5 mM): + | Total spots, statistical diagnosis ([1]; CrO3 2.5 mM): + | Large single spots (>cells), statistical diagnosis ([1]; CrO3 2.5 mM): + | Twin spots, statistical diagnosis ([1]; CrO3 2.5 mM): + | Frequency of mutation relative to the control group ([1]; higher CrO3 concentration (2.5 mM)): 20 times | % of non-viable larvae ([2]; CrO3 0.25 mM): 10% | No. of viable larvae ± SEM ([2]; CrO3 0.25 mM): 448 ± 0.3 | No. of viable larvae ± SEM ([2]; CrO3 2.0 mM): 325 ± 2.8 | % of non-viable larvae ([2]; CrO3 2.0 mM, significant to p < 0.05 compared with control): 35 ^* % | Mortality ([2]; CrO3 2.5 mM): 61% | Reduction of viability over the control ([2]; CrO3 2.5 mM): 45% | No. of viable larvae ± SEM ([2]; CrO3 2.5 mM): 194 ± 0.8 | % of non-viable larvae ([2]; CrO3 2.5 mM, significant to p < 0.05 compared with control): 61 ^* % | Toxicity compared to the control ([2]; CrO3 2 and 2.5 mM): toxic

— publication PMC5598375 (Toxicology Reports, 2014)
